Values after ≈ are worked out from the molar mass of the structure shown. Active and inactive are the calls of the source. The calls are words filed in the database; no cut-off is given here. Numbered stars: 1 amine (or outer) side, 2 acyl side, 3 side chain; on linkers, the order of the positions; unused ones are H or OH. Bridge positions count the residues as written; N and C are the ends. Square brackets hold non-standard residues; d marks the D form. Peptide text beside a SMILES is read from it. * marks the point of attachment. ξ: configuration not given here. X2 = CCCCCCCCCCCCC(C)C(CC(=O)[*:1])O[*:2]; X1 = CCCCCCCCCCCCC(C)(O)C(O)CC(=O)*; ξhSer = NC(CCO)C(=O)O
Experiments:
Candida albicans [1] = experiment: Induction of ATP release from cytoplasm of Candida albicans SC5314 at >MIC by Promega Bactiter Glo assay; type: functional, organism-based
Summary of the method: (§1)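 ATP leaking from fungal cells exposed to compound was measured by BacTiter Glo luminescence per manufacturer's instructions, in parallel with whole-cell growth inhibition across a concentration series. Release was referenced to basal ATP release in the assay and to total ATP release for each strain.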

Candida albicans [2] = experiment: Induction of ATP release from cytoplasm of Candida albicans isolate 2323 at >MIC by Promega Bactiter Glo assay; type: functional, organism-based; summary of the method: as §1
Candida albicans [3] = experiment: Antifungal activity against Candida albicans expressing DIP5 deletion mutant assessed as inhibition of fungal growth; type: functional, organism-based
Candida albicans [4] = experiment: Induction of ATP release from cytoplasm of Candida albicans SC5314 at 0.1 to 25 ug/ml by Promega Bactiter Glo assay; type: functional, organism-based
Summary of the method: (§2)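 Release of cytoplasmic ATP from whole C. albicans cells (strains 2323 and SC5314) exposed to compound, measured with the BacTiter Glo luminescence kit per manufacturer's instructions. Read alongside whole-cell growth inhibition in the same strains, and compared with basal ATP release and total releasable ATP for each strain.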

Candida albicans [5] = experiment: Antifungal activity against Candida albicans expressing CMD1 deletion mutant assessed as inhibition of fungal growth; type: functional, organism-based
Candida albicans [6] = experiment: Antifungal activity against Candida albicans expressing CRZ1 deletion mutant assessed as inhibition of fungal growth; type: functional, organism-based
Candida albicans [7] = experiment: Induction of ATP release from cytoplasm of Candida albicans isolate 2323 at 0.1 to 25 ug/ml by Promega Bactiter Glo assay; type: functional, organism-based; summary of the method: as §2
Pichia kudriavzevii = experiment: Antifungal activity against Candida krusei ATCC 6258 assessed as inhibition of fungal growth after 24 hrs; type: functional; details: ATCC 6258, 24 h
Summary of the method: (§3)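 Broth dilution against each fungal strain. Inoculum 10^5 CFU/mL, compound in 2-fold serial dilution in growth medium at 37 °C. MIC is the lowest concentration inhibiting visible growth; MIC80 (prominent inhibition, MEC for Aspergillus) also read. Incubation 24 h, except 48 h for A. fumigatus.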

Candida albicans [8] = experiment: Antifungal activity against Candida albicans MY1055 assessed as inhibition of fungal growth after 24 hrs in presence of 50% mouse serum; type: functional; details: MY1055, 24 h
Candida tropicalis = experiment: Antifungal activity against Candida tropicalis MY1012 assessed as inhibition of fungal growth after 24 hrs; type: functional; details: MY1012, 24 h; summary of the method: as §3
Staphylococcus aureus = experiment: Antimicrobial activity against Staphylococcus aureus MB2865 assessed as inhibition of microbial growth after 24 hrs; type: functional; details: MB2865, 24 h
Aspergillus fumigatus [9] = experiment: Antifungal activity against Aspergillus fumigatus MF5668 assessed as inhibition of fungal growth after 48 hrs; type: functional; details: MF5668, 48 h; summary of the method: as §3
Candida albicans [10] = experiment: Antifungal activity against Candida albicans MY1055 assessed as inhibition of fungal growth after 24 hrs; type: functional; details: MY1055, 24 h; summary of the method: as §3
Nakaseomyces glabratus = experiment: Antifungal activity against Candida glabrata MY1381 assessed as inhibition of fungal growth after 24 hrs; type: functional; details: MY1381, 24 h; summary of the method: as §3
Candida parapsilosis = experiment: Antifungal activity against Candida parapsilosis ATCC 22019 assessed as inhibition of fungal growth after 24 hrs; type: functional; details: Lodderomyces parapsilosis, ATCC 22019, 24 h; summary of the method: as §3
Aspergillus fumigatus [11] = experiment: Antifungal activity against Aspergillus fumigatus MF5668 assessed as inhibition of fungal growth after 48 hrs in presence of 50% human serum; type: functional; details: MF5668, 48 h
Summary of the method: (§4)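 Whole-cell growth assay with incubation of 24 h for most strains, 48 h for A. fumigatus and 96 h for T. mentagrophytes. MIC is the lowest concentration inhibiting visible growth. MIC80 is prominent growth inhibition, also called MEC for Aspergillus.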

[12] = tested on: Trichophyton mentagrophytes; experiment: Antifungal activity against Trichophyton mentagrophytes MF7004 assessed as inhibition of fungal growth after 96 hrs; type: functional; details: MF7004, 96 h; summary of the method: as §4
Clavispora lusitaniae = experiment: Antifungal activity against Candida lusitaniae MY1396 assessed as inhibition of fungal growth after 24 hrs; type: functional; details: MY1396, 24 h; summary of the method: as §4
Candida albicans [13] = experiment: Induction of ATP release from cytoplasm of Candida albicans SC5314 at 0.2 to 50 ug/ml by Promega Bactiter Glo assay; type: functional, organism-based; summary of the method: as §2
Mus musculus [14] = experiment: Toxicity in DBA/2N mouse assessed as induction of lethality at 6.25 mg/kg, ip; type: organism-based; parameters: dose 6.25 mg/kg, route intraperitoneal; details: in vivo
Candida albicans [15] = experiment: Antifungal activity against Candida albicans expressing AUR+/- gene assessed as inhibition of fungal growth; type: functional, organism-based
Candida albicans [16] = experiment: Antifungal activity against Candida albicans expressing RTA1+/- gene assessed as inhibition of fungal growth; type: functional, organism-based
Mus musculus [17] = experiment: Toxicity in DBA/2N mouse assessed as induction of lethality at >12.5 mg/kg, ip; type: organism-based; details: in vivo
Candida albicans [18] = experiment: Induction of ATP release from cytoplasm of Candida albicans isolate 2323 at 0.2 to 50 ug/ml by Promega Bactiter Glo assay; type: functional, organism-based; summary of the method: as §2

| Structure (SMILES) | Activity (Candida albicans [1]) | Activity (Candida albicans [2]) | growth inhibition (GI) (Candida albicans [3]) | growth inhibition (GI) (Candida albicans [5]) | growth inhibition (GI) (Candida albicans [6]) | MIC (Pichia kudriavzevii) | MIC (Candida albicans [8]) | MIC (Candida tropicalis) | MIC (Staphylococcus aureus) | MIC (Aspergillus fumigatus [9]) | MIC (Candida albicans [10]) | MIC (Nakaseomyces glabratus) | MIC (Candida parapsilosis) | MIC (Aspergillus fumigatus [11]) | MIC [12] | MIC (Clavispora lusitaniae) | further results |
| --- | --- | --- | --- | --- | --- | --- | --- | --- | --- | --- | --- | --- | --- | --- | --- | --- | --- |
| C[C@@H]1[C@H](O)[C@@H](C)/C=C/C=C/C=C/C=C/C=C/C=C/C=C/[C@H](O[C@@H]2O[C@H](C)[C@@H](O)[C@H](N)[C@@H]2O)C[C@@H]2O[C@](O)(C[C@@H](O)C[C@@H](O)[C@H](O)CC[C@@H](O)C[C@@H](O)CC(=O)O[C@H]1C)C[C@H](O)[C@H]2C(=O)O | inactive | inactive |  |  |  |  |  |  |  |  |  |  |  |  |  |  |  |
| CCCCCCCCCCCCC(C)C1CC(=O)N[C@@H](C)C(=O)NC(CCO)C(=O)N[C@@H](CCC(=O)O)C(=O)NCC(=O)N[C@@H](CO)C(=O)N[C@H](CC(N)=O)C(=O)N[C@H]([C@H](C)O)C(=O)NC(CCO)C(=O)O1 (some centres undefined) (A[ξhSer]EGS[dN][dT][ξhSer]; linker N-C via X2) |  |  | inactive | Active | Active |  |  |  |  |  |  |  |  |  |  |  | Activity (Candida albicans [4]): inactive; Activity (Candida albicans [7]): inactive |
| CCCCCCCCCCCCC(C)(O)C(O)CC(=O)N[C@@H](CO)C(=O)N[C@@H](C)C(=O)N[C@@H](CC(=O)O)C(=O)N[C@@H](C)C(=O)N[C@@H](CO)C(=O)N[C@@H](CO)C(=O)N[C@H](C(=O)O)[C@@H](C)O (some centres undefined) (X1-SADASST-OH) |  |  |  |  |  | > 32 µg/mL | > 32 µg/mL | > 32 µg/mL | > 32 µg/mL | > 32 µg/mL | > 32 µg/mL | > 32 µg/mL | > 32 µg/mL | > 32 µg/mL | > 32 µg/mL | > 32 µg/mL |  |
| CC[C@H](C)C[C@H](C)CCCCCCCCC(=O)N[C@H]1C[C@@H](O)[C@@H](NCCN)NC(=O)[C@@H]2[C@@H](O)CCN2C(=O)[C@H]([C@H](O)CCN)NC(=O)[C@H]([C@H](O)[C@@H](O)c2ccc(O)cc2)NC(=O)[C@@H]2C[C@@H](O)CN2C(=O)[C@H]([C@@H](C)O)NC1=O [CASPOFUNGIN] | Active | Active |  |  |  | 1 µg/mL (≈ 0.915 µM) | 0.25 µg/mL |  | > 32 µg/mL | 32 µg/mL (≈ 29.3 µM) | 0.5 µg/mL (≈ 0.457 µM) | 0.25 µg/mL (≈ 0.229 µM) | 0.5 µg/mL (≈ 0.457 µM) | 32 µg/mL | 32 µg/mL (≈ 29.3 µM) | < 0.03 µg/mL |  |
| CCCCCCCCCCCC(C)(O)C1CC(=O)N[C@@H](CO)C(=O)N[C@H](C)C(=O)N[C@H](CC(=O)O)C(=O)N[C@@H](C)C(=O)N[C@H](CO)C(=O)N[C@H](CO)C(=O)N[C@H]([C@@H](C)O)C(=O)O1 (some centres undefined) [PHAEOFUNGIN] |  |  | inactive | inactive | inactive | > 32 µg/mL | > 32 µg/mL | > 32 µg/mL | > 32 µg/mL | 16 µg/mL (≈ 18 µM) | 32 µg/mL (≈ 36 µM) | > 32 µg/mL | > 32 µg/mL | > 32 µg/mL | 4 µg/mL (≈ 4.49 µM) | 32 µg/mL (≈ 36 µM) | MIC80 (Pichia kudriavzevii): 32 µg/mL (≈ 36 µM); minimal effective concentration (Aspergillus fumigatus [9]; read-out: MEC): 8 µg/mL; Activity (Candida albicans [13]): Active; MIC80 (Candida albicans [10]): 16 µg/mL (≈ 18 µM); Activity (Mus musculus [14]): Non-toxic; MIC80 (Candida parapsilosis): 32 µg/mL (≈ 36 µM); growth inhibition (GI) (Candida albicans [15]): Active; growth inhibition (GI) (Candida albicans [16]): Active; Activity (Mus musculus [17]): Dose-dependent effect; Activity (Candida albicans [18]): Active |

— ChEMBL document CHEMBL2346577, “Isolation, structure, and biological activity of Phaeofungin, a cyclic lipodepsipeptide from a Phaeosphaeria sp. Using the Genome-Wide Candida albicans Fitness Test” (J Nat Prod, 2013)
